≈ marks a conversion by molar mass, not a printed value. Where “and” joins values, the source holds several entries; their conditions need not be identical. Equal values may be shown once.
Experiments:
[1] = test system: Salmonella typhi; assay: Disc diffusion antibacterial susceptibility test; assay type: cell-based; conditions: mean ± SD, triplicate, NI = No inhibition
Method in brief: (§1)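 Bacteria came from a university microbiology laboratory stock. Colonies were suspended in sterile 0.85% saline and matched to McFarland 0.5, then swabbed evenly onto Mueller-Hinton agar. 6 mm filter-paper discs carrying test compound were laid on the agar. Plates were incubated 18 h at 37 °C and inhibition zone diameters measured in mm. Three repeats, reported as mean ± SD.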

[2] = test system: Escherichia coli; assay: Disc diffusion antibacterial susceptibility test; assay type: cell-based; conditions: mean ± SD, triplicate, NI = No inhibition
Method in brief: as §1

[3] = test system: Bacillus subtilis; assay: Disc diffusion antibacterial susceptibility test; assay type: cell-based; conditions: 18 h at 37 °C, mean ± SD, triplicate, NI = No inhibition
Method in brief: as §1

[4] = test system: Pseudomonas aeruginosa; assay: Disc diffusion antibacterial susceptibility test; assay type: cell-based; conditions: mean ± SD, triplicate, NI = No inhibition
Method in brief: as §1

[5] = test system: brine shrimps nauplii; assay: Brine shrimp lethality assay; assay type: in vivo; conditions: brine shrimp lethality bioassay, 24 h and 48 h
Method in brief: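 Test compound was dissolved in DMSO and made up to 5 ml with NaCl solution at four concentrations. Ten nauplii per vial, each concentration run three times; control vial held 10 nauplii in 5 ml seawater. Vials stood at room temperature for 24 h and 48 h. Survivors were counted under a magnifying glass, and average % mortality was calculated per concentration.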

[6] = test system: B. subtilis; assay: MIC and MBC by micro-broth dilution; assay type: cell-based; conditions: Bacillus subtilis
Method in brief: (§2)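 Broth microdilution in Mueller-Hinton broth, using a two-fold test compound series over 0.125 to 128 µg/mL. Wells received 5 µL of inoculum at 10⁴–10⁵ CFU/mL, diluted from a 0.5 McFarland suspension. Each plate had growth (no compound) and sterility controls. After 24 h at 37 °C, 0.5% (w/v) triphenyl tetrazolium chloride was added for a further 24 h at 37 °C. Red colour indicated growth, and MIC/MBC were read visually.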

[7] = test system: tested strains (pathogenic bacteria); assay: MIC and MBC by micro-broth dilution, over the tested strains; assay type: cell-based; conditions: for MBC: read-out: MBC values against the tested organisms; for MIC: read-out: MIC values against the tested strains
Method in brief: as §2

[8] = test system: Aspergillus flavus; assay: Mycelial growth inhibition; assay type: cell-based; conditions: 5 days incubation, mean ± SD, triplicate, NI = No inhibition
[9] = test system: Aspergillus niger; assay: Mycelial growth inhibition; assay type: cell-based; conditions: 5 days incubation, mean ± SD, triplicate, NI = No inhibition

SMILES	Diameter of inhibition zone, S. typhi (-ve) [1]	Diameter of inhibition zone, E. coli (-ve) [2]	Diameter of inhibition zone, B. subtilis (+ve) [3]	Diameter of inhibition zone, P. aeruginosa (-ve) [4]	% death of brine shrimp (level of toxicity) [5] [%]	MIC [6] [µg/mL]	MBC [7] [µg/mL]	MIC [7] [µg/mL]	% inhibition of fungal mycelial growth in mm (20 μg/μL), Aspergillus. flavus [8]	% inhibition of fungal mycelial growth in mm (20 μg/μL), Aspergillus niger [9]
CC[C@H]1OC(=O)[C@H](C)[C@@H](O[C@H]2C[C@@](C)(OC)[C@@H](O)[C@H](C)O2)[C@H](C)[C@@H](O[C@@H]2O[C@H](C)C[C@H](N(C)C)[C@H]2O)[C@](C)(O)C[C@@H](C)CN(C)[C@H](C)[C@@H](O)[C@]1(C)O [Azithromycin, reference compound]	**18 ± 0.2 mm	**17.25 ± 0.1 mm	18.5 ± 0.3 mm	**18.5 ± 0.3 mm						
CCCCCCCCCCCC(=O)OC[C@H]1O[C@@H](n2cc(C)c(=O)[nH]c2=O)C[C@@H]1OC(=O)c1ccc(Br)cc1 [analog 6, 3́-O-(4-Bromobenzoyl)-5́-O-(lauroyl)thymidine]	9.5 ± 0.1 mm				38.75					
CCCCCCCCCCCC(=O)OC[C@H]1O[C@@H](n2cc(C)c(=O)[nH]c2=O)C[C@@H]1O [analog 2, 5́-O-(Lauroyl)thymidine]	*14.50 ± 0.3 mm	*13.00 ± 0.1 mm		*12.75 ± 0.1 mm	36.25	0.125 (≈ 0.294 µM)	8 to 16 (≈ 18.8 to 37.7 µM)	0.125 to 8 (≈ 0.294 to 18.8 µM)	*82.76 ± 1.0%	*60.16 ± 1.2%
CCCCCCCCCCCCCCCC(=O)O[C@H]1C[C@H](n2cc(C)c(=O)[nH]c2=O)O[C@@H]1COC(=O)CCCCCCCCCCC [analog 5, 5′-O-Lauroyl-3′-O-(palmitoyl)thymidine]	*15.25 ± 0.2 mm	9.00 ± 0.2 mm	14.50 mm and 14.5 ± 0.1 mm	8.50 ± 0.2 mm					*81.55 ± 1.0%	57.62 ± 1.1%
CCCCCCCCCCCC(=O)OC[C@H]1O[C@@H](n2cc(C)c(=O)[nH]c2=O)C[C@@H]1OC(=O)c1ccc(C(C)(C)C)cc1 [analog 3, 3́-O-(4-t-Butylbenzoyl)-5́-O-(lauroyl)thymidine]	9.75 ± 0.2 mm		13.25 mm and 13.25 ± 0.2 mm	*11.75 ± 0.4 mm			8 to 16 (≈ 13.7 to 27.4 µM)	0.125 to 8 (≈ 0.214 to 13.7 µM)	*72.95 ± 1.0%	*65.25 ± 1.1%
C[C@@H]1[C@H](O)[C@@H](C)/C=C/C=C/CC/C=C/C=C/C=C/C=C/C(O[C@H]2O[C@H](C)[C@@H](O)[C@H](N)[C@@H]2O)CC2O[C@](O)(CC(O)C(O)CCC(O)CC(O)CC(O)CC(=O)O[C@H]1C)CC(O)C2C(=O)O (some centres unmarked) [Nystatin, reference compound]									**64.1 ± 1.0%	**65.4 ± 1.0%
CCCCCCCCCCCCCC(=O)O[C@H]1C[C@H](n2cc(C)c(=O)[nH]c2=O)O[C@@H]1COC(=O)CCCCCCCCCCC [analog 4, 5́-O-Lauroyl-3́-O-(myristoyl)thymidine]		*12.5 ± 0.2 mm	12.75 mm and 12.75 ± 0.1 mm							
